The list is not random: actives were taken first. Their share in the collection is about 2.6%.
Apaf1 inhib: inhibitors of human Apaf-1 apoptosome; AID 489030; 0.71% of 330,000 active; inhibition, % at 20 µM; O14727; reconstituted apoptosome caspase-3 activity, DEVD-Rh110 fluorescence; active = inhibition of at least 40% at 20 µM
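Assay system: Apoptosome proteins | Medium: pH 7.5 Hepes buffer with CHAPS, BSA, DTT | Also added: Cytochrome c and DEVD-Rh110 substrate | Times: 30 min plus 50 min, RT | Detection: Rhodamine 110 fluorescence at Ex 480/Em 540 nm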
PAD4 inh: inhibitors of human PAD4; Q9UM07; recombinant PAD4, RCA probe fluorescence polarization; inhibition, % at 6.36 µM; 0.41% of 330,000 active; AID 485272;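 active = percent inhibition above a cutoff equal to the mean of all tested compounds plus 3 SD, cut at about 15% in these data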
Target sequence (Q9UM07 whole entry, looked up): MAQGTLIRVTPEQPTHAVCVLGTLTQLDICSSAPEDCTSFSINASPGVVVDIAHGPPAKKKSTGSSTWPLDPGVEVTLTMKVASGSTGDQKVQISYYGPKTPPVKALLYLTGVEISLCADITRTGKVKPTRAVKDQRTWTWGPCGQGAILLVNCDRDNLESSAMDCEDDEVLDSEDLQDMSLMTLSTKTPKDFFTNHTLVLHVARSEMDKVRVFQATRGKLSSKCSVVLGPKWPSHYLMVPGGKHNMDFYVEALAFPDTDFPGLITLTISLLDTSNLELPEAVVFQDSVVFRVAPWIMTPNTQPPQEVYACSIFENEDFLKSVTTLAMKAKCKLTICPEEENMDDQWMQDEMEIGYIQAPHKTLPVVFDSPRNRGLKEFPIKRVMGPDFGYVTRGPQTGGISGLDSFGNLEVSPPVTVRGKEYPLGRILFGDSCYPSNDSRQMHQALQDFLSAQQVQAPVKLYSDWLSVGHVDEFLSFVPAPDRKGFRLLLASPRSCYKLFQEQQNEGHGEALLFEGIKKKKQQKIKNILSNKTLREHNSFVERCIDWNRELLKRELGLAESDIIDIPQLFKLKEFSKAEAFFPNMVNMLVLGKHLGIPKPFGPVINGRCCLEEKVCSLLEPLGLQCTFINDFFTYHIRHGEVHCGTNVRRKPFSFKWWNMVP
TDP2 absorb: blocks human TDP2 phosphodiesterase activity; recombinant TDP2, T5PNP hydrolysis, p-nitrophenol absorbance 415 nm; inhibition, % at 12.8 µM; 0.34% of 370,000 active; AID 720702; O95551;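 active = inhibition above the mean of all tested compounds plus 3 SD, set per campaign, cut at about 25% in these data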
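Incubation: 2 h at 37 °C; Test system: recombinant human TDP2; Quantity: enzyme 120 nM; Read-out basis: percent inhibition; Medium: 50 mM Tris-HCl pH 7.5 with Mg2+, KCl, DTT, BSA; Repeats: single replicate; Compound: 12.8 µM single point, 1% DMSO; Signal: epi absorbance; Reagent: 5 mM T5PNP chromogenic substrate; Benchmarks: no-enzyme high, DMSO-plus-enzyme low.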
GSTO1 counter: counter-screen for RBBP9 inhibitors: inhibitors of human GSTO1 | P78417 | recombinant GSTO1, activity-based probe fluorescence polarization | inhibition, % at 5.96 µM | 1.1% of 300,000 active | AID 1974;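 active = inhibition above the campaign mean inhibition plus 3 SD, cut at about 35% in these data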
PRMT1 inh: PRMT1 (human) inhibition, primary screen. Q99873. AID 652257. 1.3% of 370,000 active. inhibition, % at 2.79 µM. recombinant PRMT1, activity-based probe fluorescence polarization;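 active = inhibition above about 21% made by adding two undisclosed values, limit read from the data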
GSTO1 confirm: GSTO1 (human) inhibition, confirmation; recombinant GSTO1, probe fluorescence polarization; 54% of 2,400 active; inhibition, % at 5.96 µM; shares compounds with GSTO1 counter;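 active = inhibition above the primary screen's cutoff, its mean inhibition plus 3 SD, cut at about 35% in these data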;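 also: loss of polarization as inhibitors block binding of rhodamine sulfonate ester activity probe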
GSTO1 recomb ABPP: inhibitors of recombinant human GSTO1 | gel ABPP SE-Rh probe fluorescence | AID 463110 | 30% of 130 active | inhibition, % at 1 µM | shares compounds with GSTO1 counter;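 active = inhibition of the enzyme GSTO1 above about 75%, limit read from the data; inactive = inhibition below that limit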
Each line names hits and unclear results; the compound was inactive in the other large screens (follow-up assays come after a bar, where shown).

O=C1C(NC(=O)C(F)(F)Br)CCCCN1Cc1cccc(C(F)(F)F)c1 (stereo unspecified)	none (no result: Apaf1 inhib, PAD4 inh, GSTO1 counter)
O=C1C2C3C=CC(C2C(=O)N1c1ccc(O)cc1)C1C2C(=O)N(c4ccc(O)cc4)C(=O)C2C31 (stereo unspecified)	GSTO1 counter 42 | GSTO1 confirm inactive
CCOn1c(=O)c(-c2cccc3ccccc23)[n+]([O-])c2ccccc21	none
COc1ccccc1Oc1c(C)oc2c(CN3CCN(CCO)CC3)c(O)ccc2c1=O	PAD4 inh 90, GSTO1 counter 67 | GSTO1 confirm inactive
S=c1[nH]nc(-c2cc(-c3ccccc3)n[nH]2)n1N=Cc1cccc(OCc2ccccc2)c1	none (no result: Apaf1 inhib, PAD4 inh, GSTO1 counter)
CCOc1ccc2c(c1)C(C)=CC(C)(C)N2C(=O)Nc1ccccc1F	TDP2 absorb 34.1, GSTO1 counter 42.0 | GSTO1 confirm inactive
Cc1nc(C)c(-c2csc(N)n2)s1	GSTO1 counter 39.3 | GSTO1 confirm inactive
Cc1cc(C(=O)NNC(=O)c2ccc(Cl)cc2)no1	GSTO1 counter 48 | GSTO1 confirm inactive
O=C(c1cc(-c2ccco2)nc2ccccc12)N1CCN(Cc2ccccc2)CC1	none (no result: GSTO1 counter)
CCOc1ccc(NC(=O)C2C(C(=O)O)C3(Cl)C(Cl)=C(Cl)C2(Cl)C3(Cl)Cl)cc1 (stereo unspecified)	GSTO1 counter 44 | GSTO1 confirm inactive
CC(C)(C)c1cc[n+](C2=C([O-])c3ccccc3C(=O)/C2=N\S(=O)(=O)c2cccs2)cc1	GSTO1 counter 80 | GSTO1 confirm 89
Cc1ccc(Nc2ccccc2)cc1	none
Cc1cccc(N2C(=O)C(O)=C(C(=O)c3cccs3)C2c2ccc(F)cc2)n1 (stereo unspecified)	none
C/C(=N\Nc1nc2ccccc2c(=O)n1O)c1ccco1	GSTO1 counter 67.4, PRMT1 inh 36.1 | GSTO1 confirm inactive
COC(=O)CCCC1=CC2=C(c3ccccc3)C(=O)C(C)(OC(=O)C3CCCC3)C(=O)C2=CN1C1CCCCC1 (stereo unspecified)	GSTO1 counter 38.4 | GSTO1 confirm inactive
CC(C)(C)CC(=O)NC(=S)NCc1ccccc1	none
COc1ccnc(-n2cccc2/C=N/O)c1C#N	none
O=C1C(Cl)=C(Nc2ccc(O)cc2)C(=O)c2ccccc21	GSTO1 counter 90, PRMT1 inh 36 | GSTO1 confirm 92
CCCNC(=O)OC1CC2CC1[C@H]1CCCCN1C2=O (stereo partly specified)	none (no result: Apaf1 inhib, PAD4 inh, GSTO1 counter)
OC[C@@H]1CN(Cc2cccs2)C[C@H](n2cnc3c(NCc4ccncc4)ncnc32)O1	none (no result: Apaf1 inhib, PAD4 inh, GSTO1 counter)
Cc1cc(F)ccc1C(=O)N1CCC(Oc2cccnc2)CC1	none (no result: Apaf1 inhib, PAD4 inh, GSTO1 counter)
O=C(CSc1nc2ncc(Br)cc2[nH]1)Nc1ccc2c(c1)OCO2	GSTO1 counter 45.4 | GSTO1 confirm 53.4
CC12CCC(C(=O)N(CC3CO3)C1=O)C2(C)C (stereo unspecified)	GSTO1 counter 61 | GSTO1 confirm 77 | GSTO1 recomb ABPP inactive
CCOC(=O)c1c(NC(=O)C2=COCCO2)sc2c1CCN(C(=O)OC)C2	none
Oc1ccc(-c2csc(-c3ccccc3)n2)cc1O	GSTO1 counter 39 | GSTO1 confirm inactive
O=C(O)c1ccc2c(c1)[C@@H]1C=CC[C@@H]1[C@H](c1ccccn1)N2	TDP2 absorb 25.8, GSTO1 counter 50.5, PRMT1 inh 70.2 | GSTO1 confirm inactive
Cc1ccc2nc(N3C(=O)C(O)=C(C(=O)c4ccc(C)o4)C3c3ccco3)sc2c1 (stereo unspecified)	none (no result: GSTO1 counter)
O=C(OCc1cn(Cc2ccc(F)cc2)nn1)N1CCCC1	none (no result: Apaf1 inhib, PAD4 inh, GSTO1 counter)
CCOC(=O)C(=C1Nc2ccccc2N1)n1c(-c2cnccn2)nc2ccccc21	none (no result: Apaf1 inhib, PAD4 inh, GSTO1 counter)
CCc1ccc(NS(=O)(=O)c2ccc3c(c2)oc(=O)n3C)cc1	GSTO1 counter 53 | GSTO1 confirm 44
CC(C)C(C(=O)NC1CCCC1)N(CC1CCCO1)C(=O)CNS(=O)(=O)c1ccc(F)cc1 (stereo unspecified)	none
COC(=O)c1ccc(-c2ccco2)n1Cc1cccc(C)c1	none
COc1ccccc1NS(=O)(=O)c1ccc2nc(CCl)[nH]c2c1	GSTO1 counter 85 | GSTO1 confirm 91 | GSTO1 recomb ABPP inactive
N#CC1=C(N)OC2=C(CC/C2=C\c2ccccc2Cl)C1c1ccccc1Cl (stereo unspecified)	none
COc1ccccc1N1CCN(C(=O)C(=O)c2cn(CC(=O)N3CCOCC3)c3ccccc23)CC1	none
COc1ccc(C(=O)OCCCN(C)C2CN(Cc3cn(Cc4cccc(F)c4)nn3)S(=O)(=O)C2)cc1OC (stereo unspecified)	none (no result: Apaf1 inhib, PAD4 inh, GSTO1 counter)
Cc1ccc2nc(N3CCN(CCO)CC3)nc(-c3ccccc3)c2c1	GSTO1 counter 43 | GSTO1 confirm inactive
Nc1ccc(C(=O)O)c(O)c1	none
COc1ccc(S(=O)(=O)N2CCCCC2)cc1NC(=O)CCc1nc2ccccc2c(=O)[nH]1	none
COc1cccc(-n2nnc3c(=O)n(CC(=O)N4CCC(Cc5ccccc5)CC4)cnc32)c1	GSTO1 counter 39 | GSTO1 confirm inactive
COc1ccc(NC(=S)Nc2ccc3nc(C)c(C)nc3c2)cc1	none
Cc1ccc(N(C)C2=NC(=O)CS2)cc1Cl	none
CCN(CC)c1ccc(NC2=C(Cl)C(=O)c3ccccc3C2=O)cc1	GSTO1 counter 83 (no result: Apaf1 inhib, TDP2 absorb, PRMT1 inh) | GSTO1 confirm 84
COC(=O)[C@]12CCCCC=C1N(CCC1=CCCCC1)C(=O)[C@H](CC(=O)NCCCCc1ccccc1)C2	none (no result: Apaf1 inhib, PAD4 inh, GSTO1 counter)
CCOC(=O)C/C(N)=N/NC(=O)c1ccc(Cl)cc1Cl	GSTO1 counter 62 | GSTO1 confirm inactive
N#CC1(NC(=O)COC(=O)c2cc(O)c3ccccc3c2O)CCCCC1	Apaf1 inhib 73, GSTO1 counter 61 (no result: TDP2 absorb, PRMT1 inh) | GSTO1 confirm 57
CCOC(=O)c1[nH]c2ccc(OC)cc2c1NC(=O)CN1CCc2ccccc2C1	GSTO1 counter 51.3 | GSTO1 confirm inactive
CCCCNC(=O)C(NC(=O)c1ccc2ccccc2c1)C(=O)c1ccccc1 (stereo unspecified)	none (no result: Apaf1 inhib, PAD4 inh, GSTO1 counter)
COCCn1c(C)cc(C(=O)COC(=O)C2CC(=O)N(CCc3ccc(OC)c(OC)c3)C2)c1C (stereo unspecified)	none
Cc1ccc2nc(-c3ccc(O)c(O)c3)cn2c1	GSTO1 counter 58 | GSTO1 confirm inactive
Cc1nn(-c2ccccc2)c2c1C(c1ccco1)C(C#N)=C(N)O2 (stereo unspecified)	GSTO1 counter 41 | GSTO1 confirm inactive
O=C1/C(=C/c2ccco2)CCc2ccccc21	none
N#Cc1ccc(C(=O)Nc2cccc(NC(=O)c3ccco3)c2)c(F)c1	none
Cc1ccc(NC2=C(Cl)C(=O)c3ccccc3C2=O)cc1	GSTO1 counter 85 (no result: Apaf1 inhib) | GSTO1 confirm 85
CC(C)(C)OC(=O)NCc1ccccc1/C=C/S(=O)(=O)NCc1ccc(F)cc1	none (no result: Apaf1 inhib, PAD4 inh, GSTO1 counter)
Cn1c(=O)c2c(nc(CN3CCN(Cc4ccccc4)CC3)n2Cc2cccc(Cl)c2)n(C)c1=O	none
Oc1cccc(/C=N/NC(=S)NCCN2CCOCC2)c1O	GSTO1 counter 88 | GSTO1 confirm 58
